This is an account of results in ChEMBL document CHEMBL4680120, “Novel anti-Alzheimer phenol-lipoyl hybrids: Synthesis, physico-chemical characterization, and biological evaluation” (Eur J Med Chem, 2020).

Data set [1] can be described thus: Solubility of compound in water by HPLC analysis. In kind it is physicochemical.
A short description of data set [2]: Stability in simulated gastric fluid at pH 1.2 assessed as relative difference measured after 15 mins in presence of pepsin by HPLC analysis. The class given is ADME. The conditions noted are these: isolated protein, pH 1.2, 0.25 h. In outline:
(§1)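 Incubation in simulated gastric fluid (pH 1.2, pepsin) or simulated intestinal fluid (pH 6.8, pancreatin). Aliquots deproteinized with ice-cold acetonitrile, centrifuged at 4°C and 12000 rpm for 10 min, filtered, analyzed by HPLC. RD% = (Ci − Cf)/Ci × 100. Stable if RD < 5%. Means of three experiments.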

Data set [3] is described as follows: Stability in simulated gastric fluid at pH 1.2 assessed as relative difference measured after 30 mins in presence of pepsin by HPLC analysis. The class given is ADME. Particulars: isolated protein, pH 1.2, 0.5 h. In outline:
as §1

Data set [4] is described as follows: Stability in simulated gastric fluid at pH 1.2 assessed as relative difference measured after 60 mins in presence of pepsin by HPLC analysis. The conditions noted are these: isolated protein, pH 1.2, 1 h. The class given is ADME. The method, boiled down:
as §1

Data set [5] is described as follows: Stability in simulated intestinal fluid at pH 6.8 assessed as relative difference measured after 15 mins in presence of pancreatin by HPLC analysis. In kind it is ADME. Particulars: simulated gi fluid, pH 6.8, 0.25 h. The method, boiled down: as §1
Data set [6] in a line: Stability in simulated intestinal fluid at pH 6.8 assessed as relative difference measured after 30 mins in presence of pancreatin by HPLC analysis. The class given is ADME. Particulars: simulated gi fluid, pH 6.8, 0.5 h. In outline: as §1
Data set [7] can be described thus: Stability in simulated intestinal fluid at pH 6.8 assessed as relative difference measured after 60 mins in presence of pancreatin by HPLC analysis. In kind it is ADME. The conditions noted are these: simulated gi fluid, pH 6.8, 1 h. In outline: as §1
Data set [8] in a line: Stability in simulated intestinal fluid at pH 6.8 assessed as relative difference measured after 120 mins in presence of pancreatin by HPLC analysis. In kind it is ADME. Particulars: simulated gi fluid, pH 6.8, 2 h. In outline: as §1
Data set [9] is described as follows: Stability in simulated intestinal fluid at pH 6.8 assessed as relative difference measured after 180 mins in presence of pancreatin by HPLC analysis. The conditions noted are these: simulated gi fluid, pH 6.8, 3 h. In kind it is ADME. In outline:
as §1

A short description of data set [10]: Half life in human plasma by HPLC analysis. The class given is ADME, cell-free. The method, boiled down: (§2)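 Compound stock added to human plasma pre-warmed to 37°C and diluted with 0.02 M phosphate buffer (pH 7.4) to 80% plasma. 100 μL samples taken over time, quenched with 200 μL cold acetonitrile, centrifuged, and supernatant analyzed by HPLC. t½ and kobs are means of three experiments.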

The nature of data set [11]: Stability in human plasma assessed as observed rate constant by HPLC analysis. In kind it is ADME, cell-free. The method, boiled down:
as §2

Data set [12] relates to SH-SY5Y. In words: Cytotoxicity against human SH-SY5Y cells assessed as reduction in cell viability at 1 to 250 mg/l measured after 48 hrs by MTT assay. The class given is cell-based. The conditions noted are these: dose 1-250 mg/L. The method, boiled down:
(§3)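 SH-SY5Y cells grown in DMEM/F12 with 10% FBS and differentiated with retinoic acid (10 μM), seeded at 1×10^4 per well and cultured 24 h. Cells were given hybrids at 1–250 mg/L with or without Aβ1-42 (20 μM) for 48 h. MTT (5 mg/mL) added for 4 h at 37°C, DMSO solubilization, read at 570/630 nm. LDH read at 450 nm. Five independent experiments.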

Data set [13] relates to SH-SY5Y. In words: Neuroprotective activity against amyloid beta (1 to 42)-induced toxicity in human SH-SY5Y cells assessed as increase in cell viability at 1 to 250 mg/l measured after 48 hrs by MTT assay. In kind it is functional, cell-based. Particulars: dose 1-250 mg/L. The method, boiled down: as §3
Data set [14] concerns SH-SY5Y. In words: Neuroprotective activity against amyloid beta (1 to 42)-induced toxicity in human SH-SY5Y cells assessed as increase in cell viability at 1 to 250 mg/l measured after 48 hrs by LDH release assay. In kind it is functional, cell-based. The conditions noted are these: dose 1-250 mg/L. The method, boiled down: as §3
Data set [15] relates to SH-SY5Y. In words: Neuroprotective activity against amyloid beta (1 to 42)-induced apoptosis in human SH-SY5Y cells assessed as early apoptotic cells at IC50 measured after 48 hrs by Annexin-V/Propidium iodide staining based flow cytometry (reference value: 0.74%). The class given is functional. On the technique in general: In flow cytometry, cells or beads pass a laser one at a time.

In data set [16] the test system is SH-SY5Y. In words: Neuroprotective activity against amyloid beta (1 to 42)-induced apoptosis in human SH-SY5Y cells assessed as late apoptotic cells at IC50 measured after 48 hrs by Annexin-V/Propidium iodide staining based flow cytometry (reference value: 33.72%). The class given is functional.
The test system of data set [17] is SH-SY5Y. As to the kind of experiment: Neuroprotective activity against amyloid beta (1 to 42)-induced apoptosis in human SH-SY5Y cells assessed as necrotic cells at IC50 measured after 48 hrs by Annexin-V/Propidium iodide staining based flow cytometry (reference value: 6.99%). In kind it is functional.
In data set [18] the test system is Erythrocyte. As to the kind of experiment: Antioxidant activity in human RBC assessed as increase in total antioxidant capacity level up to 400 ug/ml measured after 72 hrs relative to control. In kind it is functional. Particulars: dose microg/ml <=400.
Data set [19] relates to Erythrocyte. As to the kind of experiment: Cytoprotective activity against H2O2-induced oxidative damage in human RBC assessed as increase in cell viability measured after 72 hrs by MTT assay. In kind it is functional, cell-based. (Tetrazolium assays rely on reduction of a dye to a coloured formazan, in cell work by metabolically active cells.)
Data set [20] relates to Erythrocyte. As to the kind of experiment: Cytoprotective activity against H2O2-induced oxidative damage in human RBC assessed as increase in cell viability measured after 72 hrs by LDH release assay. The class given is functional, cell-based. The method, boiled down: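 Heparinized whole blood cultured with phytohemagglutinin. Cells were co-incubated with 50 or 100 μM hybrid and H2O2 (25 μM). Viability was read by MTT: lymphocytes at 2×10^5 per well, MTT 4 h at 37°C, formazan dissolved in DMSO, absorbance 570 nm. LDH release was measured on 100 μL medium with a commercial kit. Results are relative to untreated control.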

Data set [21] concerns Erythrocyte. In words: Cytoprotective activity against H2O2-induced oxidative damage in human RBC assessed as recovery of H2O2-induced cell death at 50 to 100 uM measured after 72 hrs by MTT assay relative to control. In kind it is functional. The conditions noted are these: dose 50-100 µM.
The test system of data set [22] is Erythrocyte. In words: Cytoprotective activity against H2O2-induced oxidative damage in human RBC assessed as recovery of H2O2-induced cell death at 50 to 100 uM measured after 72 hrs by LDH release assay relative to control. In kind it is functional. Particulars: dose 50-100 µM. In outline:
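Heparinised human whole blood cultured in phytohemagglutinin-containing chromosome medium and co-incubated with hybrids and H2O2 at 37C for 72 h. LDH released into the culture medium was measured with a commercial kit. Triton X-100 served as positive control, with untreated cultures as reference. Cytoprotection was expressed as viability relative to control.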
For orientation: LDH in the medium is a marker of cell lysis.

Data set [23] relates to Erythrocyte. As to the kind of experiment: Cytoprotective activity against H2O2-induced oxidative damage in human RBC assessed as restoration of antioxidant activity measured after 72 hrs by TAC assay. In kind it is functional, cell-based.
For data set [24], the system named is Erythrocyte. As to the kind of experiment: Cytoprotective activity against H2O2-induced oxidative damage in human RBC assessed as restoration of antioxidant activity at 50 to 100 uM measured after 72 hrs by TAC assay relative to control. In kind it is functional. The conditions noted are these: dose 50-100 µM.
Data set [25] relates to Erythrocyte. In words: Cytoprotective activity against H2O2-induced oxidative damage in human RBC assessed as restoration of antioxidant activity at 50 uM measured after 72 hrs by TAC assay relative to control. The class given is functional.
In data set [26] the test system is Erythrocyte. As to the kind of experiment: Cytoprotective activity against H2O2-induced oxidative damage in human RBC assessed as restoration of antioxidant activity at 100 uM measured after 72 hrs by TAC assay relative to control. In kind it is functional.
The nature of data set [27]: Stability in simulated intestinal fluid at pH 6.8 assessed as hydrolysis measured immediately in presence of pancreatin by HPLC analysis. In kind it is ADME. Particulars: simulated gi fluid. The method, boiled down:
as §1

Converted amounts (≈) assume the structure as drawn. The source made the active and inactive calls. No cut-off for these calls is given here.

For orientation: solubility means the concentration that dissolves in the medium under given conditions. Low values mean a poorly soluble substance, high ones a readily soluble substance. Broadly, the half-life is how long it takes for the measured level to halve. As to `O=C(CCCCC1CCSS1)NCCCNC(=O)Cc1ccc(O)c(O)c1` (centres undefined), the concentration in solution in [1] (solubility) was 235 µg/mL (≈ 570 µM). Besides, the “fold change (FC)” value is 15.27% in data set [2]; 47.45% in data set [3]; 65.48% in data set [4]; 5.6% in [5]; 30.4% in data set [6]; 56.3% in data set [7]. Also, the “fold change (FC)” value in data set [8] is recorded as 70%; in data set [9] it was 90.2%. This compound had a half-life in [10] of 9.21 h. In data set [11], the K came to 0.08 h⁻¹. Further, the Activity result in data set [12] was “Non-Toxic”; in data set [15], 3.88%; in [16], 13.72%; in [17] it was 1.23%; in [18], 26.5%; in data set [19], “Dose-dependent effect”. The Activity result in data set [20] was “Dose-dependent effect”; in [21], 0.5%; in [22], 0.4%; in data set [23], “Dose-dependent effect”; in data set [24], 79.2%. The result in data set [13] and in [14] was Active.

In [1], `COc1ccc(/C=C/C(=O)OCCOCCNC(=O)CCCCC2CCSS2)cc1OC` (centres undefined) yielded a solubility of 10 µg/mL (≈ 20.7 µM). Besides, the “fold change (FC)” value in [2] is recorded as 5.6%; in data set [3] it was 7.35%; in data set [4], 30.76%; in [5], 12.01%; in data set [6], 21.06%; in data set [7], 27.2%. The “fold change (FC)” value is on record as 31.38% in data set [8] and 40.3% in [9]. In data set [10], this compound gave a half-life of 17.2 h. For the same compound, in data set [11], the K came out at 0.042 h⁻¹. The Activity entry in data set [12] is “Non-Toxic”; in [15] it was 2.85%; in data set [16], 15.39%; in data set [17], 1.6%; in data set [18] it was 2%; in [19] it was “Dose-dependent effect”. For the same compound, the Activity result in data set [20] is “Dose-dependent effect”; in data set [21], 0.5%; in data set [22] it was 0.4%; in data set [23] it was “Dose-dependent effect”; in data set [25] it was 12.5%; in data set [26], 29.2%. The result in [13] and in data set [14] was Active.

On to `COc1ccc(CC(=O)OCCCNC(=O)CCCCC2CCSS2)cc1OC` (centres undefined), for which the solubility in [1] is 110 µg/mL (≈ 249 µM). The “fold change (FC)” value in data set [2] is 15.23%; in data set [3], 35.89%; in [4] it was 60.98%. In addition, the Stabilty result in data set [27] is on record as “Unstable”. The compound further had a half-life in [10] of 0.62 h. Besides, in [11], the K worked out at 1.146 h⁻¹. Further, the Activity entry in data set [12] is given as “Non-Toxic”. In addition, the result in [13] and in data set [14] was Active.
